The species named for assay [1] is Homo sapiens. The assay is described as follows: Adsorbed radiation dose value was calculated to human liver. The format is functional. In outline:
(§1)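 Human absorbed radiation dose estimated by the standard MIRD method from rat tissue distribution (% dose/g, 1 h–21 days) and excretion data. Excretion came from three individually caged female rats, with urine and feces collected daily over 21 days.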

For assay [2], the species on record is Homo sapiens. As to the kind of experiment: Adsorbed radiation dose value was calculated to human spleen. Format: functional. In outline: as §1
The species entered for assay [3] is Homo sapiens. As to the kind of experiment: Adsorbed radiation dose value was calculated to human lungs. The format is functional. In outline: as §1
The species named for assay [4] is Homo sapiens. The assay is described as follows: Adsorbed radiation dose value was calculated to human pancreas. The format is functional. In outline: as §1
Assay [5] is filed under the species Homo sapiens. The assay is described as follows: Adsorbed radiation dose value was calculated to human small intestine. The format is functional. In outline: as §1
Assay [6] is filed under the species Homo sapiens. As to the kind of experiment: Adsorbed radiation dose value was calculated to human kidney. The format is functional. In outline:
as §1

The species named for assay [7] is Homo sapiens. The assay is described as follows: Adsorbed radiation dose value was calculated to human adrenal. The format is functional. In outline: as §1
The species named for assay [8] is Homo sapiens. As to the kind of experiment: Adsorbed radiation dose value was calculated to human ovaries. The format is functional, Female gonad. In outline: as §1
The species entered for assay [9] is Homo sapiens. As to the kind of experiment: Adsorbed radiation dose value was calculated to human total body. Format: functional. In outline: as §1
The nature of assay [10]: Adrenal/Tissue ratio calculated from percent dose per gram of tissue determined after 1 day intravenous administration from kidney. The format is functional. In outline:
(§2)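 Female Fischer 344 rats (160–180 g), fed ad libitum. Steroid dissolved in EtOH, formulated in Tween 80–EtOH–saline, 5–10 μCi in 1 mL given into a lateral tail vein under light Et₂O anesthesia. Organs removed 1 day post-injection, rinsed, blotted, weighed and gamma counted, 3 rats per time point. Ratios taken from adrenal vs tissue % dose/g.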

Assay [11] can be described thus: Adrenal/Tissue ratio calculated from percent dose per gram of tissue determined after 1 day intravenous administration from liver. The format is functional. In outline: as §2
The nature of assay [12]: Adrenal/Tissue ratio calculated from percent dose per gram of tissue determined after 1 day intravenous administration from ovaries. The format is functional. In outline: as §2
Assay [13] can be described thus: Adrenal/Tissue ratio calculated from percent dose per gram of tissue determined after 1 day intravenous administration from blood. The format is functional. In outline:
as §2

Assay [14] in a line: Adrenal/Tissue ratio calculated from percent dose per gram of tissue determined after 1 day intravenous administration from spleen. The format is functional. In outline:
as §2

A short description of assay [15]: Adrenal/Tissue ratio calculated from percent dose per gram of tissue determined after 1 day intravenous administration from lung. The format is functional. In outline:
as §2

In the case of `CC(C)[73Se]CCC[C@H](C)[C@H]1CC[C@H]2[C@@H]3CC=C4C[C@@H](O)CC[C@]4(C)[C@H]3CC[C@]12C`, the Dose in the assay listed under Homo sapiens [1] is 1.7 rd mCi-1; in the assay filed under Homo sapiens [2], 1.9 rd mCi-1; in the assay filed under Homo sapiens [3], 1.7 rd mCi-1; in the assay filed under Homo sapiens [4], 0.5 rd mCi-1; in the assay listed under Homo sapiens [5] it was 0.64 rd mCi-1; in the assay filed under Homo sapiens [6], 0.67 rd mCi-1. Besides, the figures for the Dose in the assay filed under Homo sapiens [7], in the assay listed under Homo sapiens [8] and in the assay listed under Homo sapiens [9] were 1.6 rd mCi-1, 1.2 rd mCi-1 and 0.24 rd mCi-1, respectively.
With `CC(C)CCCC(C)C1CCC2C3CC(CI)C4=C(CCC(O)C4)C3CCC12C` (centres undefined), the Ratio was 107.8 in assay [10], 52.2 in assay [11], 3 in assay [12] and 92.1 in [13].
Take `C[Se]C[C@@H]1CC2C(CCC3(C)C(C(C)CCCC(C)C)CCC23)C2=C1CC(O)CC2` (some centres undefined) [SCINTIDREN]: the Ratio is 52.5 in [10]; 42 in assay [11]; 27.1 in [14]; 3.2 in assay [12]; 105 in [13]; 28.9 in [15].

The values are drawn from ChEMBL document CHEMBL1122384, “Synthesis and evaluation of 24-(isopropyl[75Se]seleno)chol-5-en-3 beta-ol” (J Med Chem, 1983).
